Entries after “also recorded” stand apart in the source; their conditions may differ. No end group written: not given here.

Test [1] addresses T1, LSD2 (Homo sapiens, UniProt Q8NB78).
T1 sequence (Q8NB78 1-822): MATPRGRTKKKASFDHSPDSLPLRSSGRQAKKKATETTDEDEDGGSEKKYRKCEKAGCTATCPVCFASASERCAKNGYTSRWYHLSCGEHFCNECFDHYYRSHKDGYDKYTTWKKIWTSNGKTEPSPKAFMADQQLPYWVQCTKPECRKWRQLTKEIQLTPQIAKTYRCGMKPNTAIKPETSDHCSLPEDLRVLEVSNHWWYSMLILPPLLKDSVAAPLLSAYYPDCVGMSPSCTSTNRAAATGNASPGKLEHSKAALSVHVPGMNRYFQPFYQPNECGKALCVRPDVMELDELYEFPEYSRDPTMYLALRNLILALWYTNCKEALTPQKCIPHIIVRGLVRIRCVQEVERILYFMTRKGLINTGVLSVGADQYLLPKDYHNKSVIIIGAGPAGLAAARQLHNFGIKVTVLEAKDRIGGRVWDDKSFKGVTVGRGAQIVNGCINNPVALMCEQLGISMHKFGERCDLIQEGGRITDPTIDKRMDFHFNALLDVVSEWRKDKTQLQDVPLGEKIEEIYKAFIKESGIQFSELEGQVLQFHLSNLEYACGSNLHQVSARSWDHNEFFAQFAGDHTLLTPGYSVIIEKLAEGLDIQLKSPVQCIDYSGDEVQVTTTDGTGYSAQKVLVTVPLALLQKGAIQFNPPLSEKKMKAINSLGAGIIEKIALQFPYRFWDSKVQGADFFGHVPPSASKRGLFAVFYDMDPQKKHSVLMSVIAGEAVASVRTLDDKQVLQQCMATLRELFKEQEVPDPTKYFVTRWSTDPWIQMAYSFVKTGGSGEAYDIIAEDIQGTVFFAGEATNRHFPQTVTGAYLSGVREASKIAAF
Nature of the test: H3K4me2 peptide. It is filed as biochemical. The note with it: 50 μM H3K4me2 peptide (1–21), 50 mM Tris-HCl pH 8.5, 50 mM KCl, 5 mM MgCl2, 5% glycerol, 37°C, 30 min; MALDI-TOF MS. The essentials:
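Purified LSD2, full-length or truncated (residues 51–822), incubated with NPAC-derived peptides or proteins and 50 μM H3K4me2 peptide (residues 1–21, >95% pure by HPLC and MS) in 50 mM Tris-HCl pH 8.5, 50 mM KCl, 5 mM MgCl2, 5% glycerol, 37°C, 30 min. Products desalted on C18 tips; MALDI-TOF MS at constant laser intensity across samples.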

The target of test [2] is T1, LSD2. As to the kind of experiment: nucleosome demethylation assay, stimulation. The test is classed as biochemical. The note with it: independent of PWWP module; discussion.
In test [3] the target is T1, LSD2. As to the kind of experiment: GST pull-down of His-LSD2. The test is classed as binding. The note with it: GST pull-down of purified His-LSD2, SDS-PAGE, Coomassie blue staining. The procedure, abridged: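 GST and GST-tagged wild-type or mutant NPAC proteins (linker-region and binding-site mutants) were used to pull down purified His-LSD2. His-LSD2 in input and bound fractions was resolved by SDS-PAGE and stained with Coomassie blue.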

Test [4] deals with T2, LSD2 used for isothermal titration calorimetry (human, UniProt Q8NB78 1-822).
T2 sequence (looked up): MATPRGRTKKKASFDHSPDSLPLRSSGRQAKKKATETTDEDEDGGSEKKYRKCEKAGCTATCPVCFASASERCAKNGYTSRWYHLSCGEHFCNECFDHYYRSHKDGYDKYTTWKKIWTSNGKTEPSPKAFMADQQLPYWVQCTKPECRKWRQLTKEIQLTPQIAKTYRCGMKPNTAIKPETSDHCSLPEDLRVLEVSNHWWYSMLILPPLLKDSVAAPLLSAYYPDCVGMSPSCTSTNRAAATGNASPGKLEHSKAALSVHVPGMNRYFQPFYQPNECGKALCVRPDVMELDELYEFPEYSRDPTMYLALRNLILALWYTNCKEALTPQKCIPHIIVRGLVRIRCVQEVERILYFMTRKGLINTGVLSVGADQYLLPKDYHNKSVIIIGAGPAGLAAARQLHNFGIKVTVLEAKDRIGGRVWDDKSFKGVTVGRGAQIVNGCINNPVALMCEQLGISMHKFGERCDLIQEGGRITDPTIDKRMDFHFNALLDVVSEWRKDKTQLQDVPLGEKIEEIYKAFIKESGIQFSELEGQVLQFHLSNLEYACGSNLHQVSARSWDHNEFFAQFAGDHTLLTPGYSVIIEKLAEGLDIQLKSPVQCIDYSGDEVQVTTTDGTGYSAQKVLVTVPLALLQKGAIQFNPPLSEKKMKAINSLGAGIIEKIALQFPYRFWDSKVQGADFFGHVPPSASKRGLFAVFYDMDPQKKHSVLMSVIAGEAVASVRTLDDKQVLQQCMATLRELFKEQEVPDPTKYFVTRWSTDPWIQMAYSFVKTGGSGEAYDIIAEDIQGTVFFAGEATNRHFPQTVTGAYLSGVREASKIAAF
As to the kind of experiment: ITC. On the technique in general: Isothermal titration calorimetry measures the heat released or taken up as one component is titrated into another.

Test [5] addresses T3, LSD2 (residues 51–822), as crystallised with NPAC (human, UniProt Q8NB78 51-822).
T3 sequence: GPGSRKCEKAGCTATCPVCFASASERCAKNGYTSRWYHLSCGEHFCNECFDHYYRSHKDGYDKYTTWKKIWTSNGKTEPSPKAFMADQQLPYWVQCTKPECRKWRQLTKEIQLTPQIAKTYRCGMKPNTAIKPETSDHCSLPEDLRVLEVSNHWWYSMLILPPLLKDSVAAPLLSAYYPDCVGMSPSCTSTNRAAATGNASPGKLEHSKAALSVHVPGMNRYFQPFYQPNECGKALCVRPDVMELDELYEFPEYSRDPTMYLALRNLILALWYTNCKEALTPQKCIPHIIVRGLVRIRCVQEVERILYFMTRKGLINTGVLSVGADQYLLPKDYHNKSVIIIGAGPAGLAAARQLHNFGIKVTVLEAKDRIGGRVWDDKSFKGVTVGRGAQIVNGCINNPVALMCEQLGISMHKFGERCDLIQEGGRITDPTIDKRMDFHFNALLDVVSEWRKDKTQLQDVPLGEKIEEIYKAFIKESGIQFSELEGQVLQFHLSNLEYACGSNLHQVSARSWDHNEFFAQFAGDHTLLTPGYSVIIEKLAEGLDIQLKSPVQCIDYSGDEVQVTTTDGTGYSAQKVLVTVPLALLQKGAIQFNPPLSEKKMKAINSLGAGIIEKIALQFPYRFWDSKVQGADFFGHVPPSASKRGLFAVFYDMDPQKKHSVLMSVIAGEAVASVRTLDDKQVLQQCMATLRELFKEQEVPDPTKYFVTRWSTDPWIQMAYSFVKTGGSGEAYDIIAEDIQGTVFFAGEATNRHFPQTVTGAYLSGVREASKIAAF
Nature of the test: crystal structure.

Turning to DPHAHHFLLSQT [NP.M6], the “cofactor activity for LSD2 with H3K4me2 peptide (residues 1–21) as substrate” value (from here on “cofactor activity for LSD2”) at LSD2 [1] was “but not the F217A mutant, can stimulate LSD2-mediated demethylation of H3K4me2 peptides; also recorded: These results were further confirmed in demethylation assays using H3K4me2 peptide substrate (residues 1–21)”.
For DPHFHHFLLSQT [NP.WT], the “cofactor activity for LSD2” value at LSD2 [1] is on record as “can stimulate LSD2-mediated demethylation of H3K4me2 peptides”. Moreover, on LSD2 [2], the “cofactor activity stimulating LSD2 demethylation of nucleosomes and synthetic histone peptides (summary)” value is given as “robust cofactor activity”.

B1: NP.d3: truncation protein containing the linker region, residues 152–252; GST-tagged (protein)
chain: SERGSKSPLKRAQEQSPRKRGRPPKDEKDLTIPESSTVKGMMAGPMAAFKWQPTASEPVKDADPHFHHFLLSQTEKPAVCYQAITKKLKICEEETGSTSIQ
modifications: left off: GST, end not stated, kept
Take B1: the “cofactor activity for LSD2” value in the test with LSD2 [1] is reported as “strong cofactor activity for LSD2”. Moreover, the “LSD2 binding / interaction” value with LSD2 [3] is given as “capable of directly interacting with LSD2”; with LSD2 [3] (listed as linker region of NPAC) it was “sufficient for LSD2 binding”.
On to DPHFHHFLLSQT (peptide, UniProt Q49A26 214-225, looked up) [wild-type NPAC dodecapeptide (residues 214–225)], for which, in test [4], the affinity, expressed as Kd, was 920 ± 80 nM.
On the same count and under the same terms, next, DPHAHHFLLSQT (peptide, UniProt Q49A26 214-225, looked up) [NPAC dodecapeptide (residues 214–225) F217A]: 930 ± 70 nM.

B2: NPAC linker region (amino acids 152–268), as crystallised with LSD2 (domain or fragment, UniProt Q49A26 152-268, looked up)
chain: SERGSKSPLKRAQEQSPRKRGRPPKDEKDLTIPESSTVKGMMAGPMAAFKWQPTASEPVKDADPHFHHFLLSQTEKPAVCYQAITKKLKICEEETGSTSIQAADSTAVNGSITPTDK
B2: the binding result in test [5] was “binds”.

Values taken from paper PMC3625064 (Molecular cell, 2012).
